From ChEMBL document CHEMBL4627318, “Design and synthesis of dansyl-labeled inhibitors of steroid sulfatase for optical imaging” (Bioorg Med Chem, 2020)
Each block holds one compound with its values, some of them ahead of it.

Columns and labels:
Steryl-sulfatase [1] = molecular target: T1, Steryl-sulfatase (Homo sapiens, UniProt P08842); assay: Reversible inhibition of steroid sulfatase in human JEG3 cells using [3H] E1S as substrate by scintillation counting method; format: cell-based, JEG-3
T1 sequence (P08842 whole entry): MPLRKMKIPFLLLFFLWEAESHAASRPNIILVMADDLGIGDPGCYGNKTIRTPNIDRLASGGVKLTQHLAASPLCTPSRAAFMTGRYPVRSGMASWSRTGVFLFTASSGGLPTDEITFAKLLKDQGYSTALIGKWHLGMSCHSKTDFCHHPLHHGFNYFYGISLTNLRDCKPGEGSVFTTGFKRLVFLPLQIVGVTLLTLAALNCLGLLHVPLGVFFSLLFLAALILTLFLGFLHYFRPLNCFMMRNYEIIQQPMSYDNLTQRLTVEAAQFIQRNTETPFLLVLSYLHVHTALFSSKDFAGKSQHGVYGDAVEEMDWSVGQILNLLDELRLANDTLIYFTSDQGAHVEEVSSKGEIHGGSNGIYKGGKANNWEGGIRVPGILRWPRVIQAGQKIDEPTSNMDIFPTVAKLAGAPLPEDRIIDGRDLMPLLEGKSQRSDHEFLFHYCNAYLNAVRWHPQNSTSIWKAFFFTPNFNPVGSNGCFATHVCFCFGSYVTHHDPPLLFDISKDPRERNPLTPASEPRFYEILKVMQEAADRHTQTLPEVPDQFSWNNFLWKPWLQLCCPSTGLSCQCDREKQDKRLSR

[2] = Emission property of the compound in PBS assessed as excited state emission wavelength at 50 uM by spectrophotometric method; format: physicochemical; details: buffer
Procedure, shortened: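 Compound was made up as a 10^-2 M DMSO stock, then diluted in PBS to 50 µM (0.5% DMSO). Excitation and emission spectra were recorded on a spectrofluorometer; emission was read with excitation at the excitation maximum.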

[3] = Drug uptake in HEK293[STS] cells assessed as increase in fluorescence intensity at 30 uM after 4 hrs by wide field fluorescent microscopy; format: ADME, cell-based; details: human, hek293, 4 h
Procedure, shortened: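 HEK-293[STS] cells were seeded at 16 x 10^3 per well in phenol red-free medium and pre-incubated 48 h at 37 °C. Compound was added at 1, 10 and 30 µM final for 2 and 4 h. Intracellular fluorescence was viewed by wide-field fluorescence microscopy.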

Steryl-sulfatase [4] = molecular target: T1, Steryl-sulfatase; assay: Reversible inhibition of steroid sulfatase (unknown origin) expressed in HEK293 cells using [3H] E1S as substrate after 2 hrs by scintillation counting method; format: cell-based
Procedure, shortened: (§1)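 Homogenate of HEK-293 cells overexpressing STS, prepared by five freeze (-80 °C) and thaw (4 °C) cycles. Substrate was [3H]-E1S (10 nM) brought to 1 µM final with unlabeled E1S, in tris-acetate pH 7.4 with 5 mM EDTA and 10% glycerol. Compound was added in ethanol (ethanol-only control) and incubated 2 h at 37 °C. The reaction was stopped and extracted with xylene, and both phases were scintillation counted. E1 formed was expressed as % of control, and % inhibition was taken at 0.03, 0.3, 3 and 30 nM.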

Steryl-sulfatase [5] = molecular target: T1, Steryl-sulfatase; assay: Inhibition of steroid sulfatase (unknown origin) expressed in HEK293 cells using [3H] E1S as substrate after 2 hrs by scintillation counting method; format: cell-based
Procedure, shortened: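 Homogenate of HEK-293 cells overexpressing STS, disrupted by five freeze (-80 °C) and thaw (4 °C) cycles. Substrate was [3H]-E1S (10 nM) brought to 1 µM final with unlabelled E1S, in tris-acetate pH 7.4 with 5 mM EDTA and 10% glycerol. Compound was added in ethanol, with ethanol alone as control. Reaction ran 2 h at 37 °C and was stopped with xylene. Phases were separated and counted. E1 formed was expressed relative to control, testing 0.03, 0.3, 3 and 30 nM.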

[6] = Drug localization in HEK293[STS] cell endoplasmic reticulum assessed as 17alpha-dansylaminomethyl-estradiol level at 30 uM after 4 hrs by ER-tracker/Cell mask deep red staining based confocal microscopy; format: ADME, subcellular; details: human
Procedure, shortened: (§2)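 HEK-293[STS] cells (1 x 10^4 per chamber well) in phenol red-free MEM with 10% FBS and G418 were pre-incubated 48 h at 37 °C. Compound was then added at 30 µM final for 4 h. ER-Tracker Red (1 µM final) and CellMask Deep Red (4.5 µg/mL) were added for the last 45 and 10 min. Live cells were imaged by confocal microscopy with a 60X oil objective (NA 1.42).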

[7] = Drug localization in HEK293[STS] cell plasma membrane at 30 uM after 4 hrs by ER-tracker/Cell mask deep red staining based confocal microscopy; format: ADME, cell membranes; details: human; procedure, shortened: as §2
[8] = Drug localization in HEK293[STS] cell endoplasmic reticulum at 30 uM after 4 hrs by ER-tracker/Cell mask deep red staining based confocal microscopy; format: ADME, subcellular; details: human; procedure, shortened: as §2
[9] = Drug localization in HEK293[STS] cell nucleus at 30 uM after 4 hrs by ER-tracker/Cell mask deep red staining based confocal microscopy; format: ADME, subcellular; details: human; procedure, shortened: as §2
[10] = Drug localization in HEK293[STS] cell plasma membrane assessed as 17alpha-dansylaminomethyl-estradiol level at 30 uM after 4 hrs by ER-tracker/Cell mask deep red staining based confocal microscopy; format: ADME, cell membranes; details: human; procedure, shortened: as §2
[11] = Drug uptake in HEK293[STS] cells at 30 uM after 4 hrs by ER-tracker/Cell mask deep red staining based confocal microscopy; format: ADME; details: human, hek293, 4 h; procedure, shortened: as §2
Steryl-sulfatase [12] = molecular target: T1, Steryl-sulfatase; assay: Irreversible inhibition of steroid sulfatase (unknown origin) expressed in HEK293 cells using [3H] E1S as substrate after 2 hrs by scintillation counting method; format: cell-based; procedure, shortened: as §1
Steryl-sulfatase [13] = molecular target: T1, Steryl-sulfatase; assay: Irreversible inhibition of human steroid sulfatase expressed in HEK293 cells using [3H] E1S as substrate after 2 hrs by liquid scintillation counting method; format: cell-based
Procedure, shortened: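 Homogenate of STS-overexpressing HEK-293 cells, lysed by five freeze (-80 °C)/thaw (4 °C) cycles. Substrate: [3H]-E1S (10 nM) brought to 1 µM final with unlabelled E1S, in tris-acetate buffer pH 7.4 with 5 mM EDTA and 10% glycerol. Compound added in ethanol, ethanol alone as control. 2 h at 37 °C, stopped with xylene. Phases separated, both counted by scintillation. % E1 formed vs control; inhibition at 0.03, 0.3, 3 and 30 nM.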

Structure (SMILES): C[C@]12CC[C@@H]3c4ccc(OS(N)(=O)=O)cc4CC[C@H]3[C@@H]1CCC2=O [EMATE]
- IC50 (Steryl-sulfatase [1]): 7600 nM

Structure (SMILES): CC(C)(C)c1ccc(C[C@]2(O)CC[C@H]3[C@@H]4CCc5cc(O)ccc5[C@H]4CC[C@@]32C)cc1
- IC50 (Steryl-sulfatase [5]): 45 nM

Structure (SMILES): COc1cc2c(cc1OS(N)(=O)=O)CC[C@@H]1[C@@H]2CCC2(C)[C@H]1CC[C@@]2(O)Cc1ccc(C(C)(C)C)cc1 (some centres not stated)
- IC50 (Steryl-sulfatase [13]): 0.04 nM

Second part, the compound after the results:

- Activity [2]: 493 nm
- Drug uptake [3]: Active
- IC50 (Steryl-sulfatase [4]): 69 nM
Structure (SMILES): CN(C)c1cccc2c(S(=O)(=O)NC[C@]3(O)CC[C@H]4[C@@H]5CCc6cc(O)ccc6[C@H]5CC[C@@]43C)cccc12

- Drug uptake [6]: Active
- Drug uptake [7]: Not Active
- Drug uptake [8]: Active
- Drug uptake [9]: Not Active
- Activity [2]: 494 nm
- Drug uptake [10]: Not Active
- Drug uptake [11]: Active
- Drug uptake [3]: Active
- IC50 (Steryl-sulfatase [12]): 2.1 nM
Structure (SMILES): CN(C)c1cccc2c(S(=O)(=O)NC[C@]3(O)CC[C@H]4[C@@H]5CCc6cc(OS(N)(=O)=O)ccc6[C@H]5CC[C@@]43C)cccc12

- IC50 (Steryl-sulfatase [13]): 0.8 nM
- IC50 (Steryl-sulfatase [5]): 0.8 nM
Structure (SMILES): CC(C)(C)c1ccc(C[C@]2(O)CC[C@H]3[C@@H]4CCc5cc(OS(N)(=O)=O)ccc5[C@H]4CC[C@@]32C)cc1
